Columns and labels:
[1] = organism: Rattus norvegicus; experiment: Compound was tested for the subacute single dose from the toxicity studies in rats.; format: organism-based; conditions: in vivo
[2] = test system: Mus musculus; experiment: Compound was tested for its efficacy against L1210 Leukemia in mice at a dose of 25 mg/kg through intraperitoneal route.(Treatment schedule day is 1).; format: functional, organism-based; design: dose 25 mg/kg
Method in brief: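 Six B6D2F1 mice per group, 20-25 g, inoculated ip with 10^6 L1210/0 cells on day 0. A single ip dose of liposomal Pt (DMPC:DMPG 7:3 multilamellar vesicles in 0.9% NaCl) was given on day 1; doses of 12.5, 25 and 50 mg/kg were tested. %T/C = median survival treated/control ×100; study ended day 60; mean of three experiments.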

[3] = test system: Mus musculus; experiment: Compound was tested for its efficacy against L1210 Leukemia in mice at a dose of 5 mg/kg through intraperitoneal route.(Treatment schedule day is 1,5,9).; format: functional, organism-based; design: dose 5 mg/kg
[4] = test system: Mus musculus; experiment: Compound was tested for its efficacy against L1210 / cisplatin Leukemia in mice at a dose of 5 mg/kg through intraperitoneal route.(Treatment schedule day is 1,5,9).; format: functional, organism-based; design: dose 5 mg/kg
Method in brief: (§1)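 L1210/cisplatin cells (NCI repository) passaged weekly ip in BDF1 mice. Groups of six B6D2F1 mice, 20-25 g, inoculated ip with 10^6 cells on day 0, then given liposomal Pt (DMPC:DMPG 7:3 multilamellar vesicles in 0.9% NaCl) or cisplatin ip on days 1, 5 and 9. Read-out %T/C = median survival treated/control ×100; study ended day 60; average of two experiments.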

[5] = test system: Mus musculus; experiment: Compound was tested for its efficacy against L1210 Leukemia in mice at a dose of 25 mg/kg through intraperitoneal route.(Treatment schedule day is 1,5,9).; format: functional, organism-based; design: dose 25 mg/kg
Method in brief: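 L1210/0 leukemia passaged weekly ip in BDF1 mice. Six B6D2F1 mice per group (20-25 g) received 10^6 cells ip on day 0. Liposomal Pt (DMPC:DMPG 7:3 MLVs in 0.9% NaCl) or cisplatin was given ip on days 1, 5, 9; doses tested 12.5, 25, 50 mg/kg. Optimal dose is the highest %T/C without toxic deaths. %T/C is from median survival; study ended day 60; average of two experiments.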

[6] = test system: Mus musculus; experiment: Compound was tested for its efficacy against L1210 / cisplatin Leukemia in mice at a dose of 25 mg/kg through intraperitoneal route.(Treatment schedule day is 1,5,9).; format: functional, organism-based; design: dose 25 mg/kg; method in brief: as §1
[7] = organism: Rattus norvegicus; experiment: Compound was tested for the subacute single dose from the toxicity studies in rats; format: organism-based; conditions: in vivo

CISPLATIN [listing 1 of 2 here]
LD50 [1]: 17.5 mg/kg

CISPLATIN [listing 2 of 2 here]
T/C [2]: 175% | T/C [3]: 220% | T/C [4]: 112%

Liposomal preparation of (ttans-(R,R)-dach)Pt complex containing isomeric mixture of neodecanoic acid (L-NDDP) [listing 1 of 2 here]
LD50 [1]: 54 mg/kg

Liposomal preparation of (ttans-(R,R)-dach)Pt complex containing isomeric mixture of neodecanoic acid (L-NDDP) [listing 2 of 2 here]
T/C [5]: 312% | T/C [2]: 187% | T/C [6]: 200%

Pt (2,2-diethyl-4-methylpentanoato)2((R,R)-dach) [listing 1 of 2 here]
LD50 [1]: 62.3 mg/kg

Pt (2,2-diethyl-4-methylpentanoato)2((R,R)-dach) [listing 2 of 2 here]
T/C [5]: 257% | T/C [2]: 225% | T/C [6]: 185%

Pt (2,2-diethyl-4-methylpentanoato)2((S,S)-dach) [listing 1 of 2 here]
LD50 [7]: 81 mg/kg

Pt (2,2-diethyl-4-methylpentanoato)2((S,S)-dach) [listing 2 of 2 here]
T/C [2]: 160%

Pt (2,2-diethylhexanoato)2((R,R)-dach) [listing 1 of 2 here]
LD50 [1]: 80.8 mg/kg

Pt (2,2-diethylhexanoato)2((R,R)-dach) [listing 2 of 2 here]
T/C [5]: 257% | T/C [2]: 253% | T/C [6]: 231%

Pt (2,2-diethylhexanoato)2((S,S)-dach) [listing 1 of 2 here]
LD50 [1]: 104 mg/kg

Pt (2,2-diethylhexanoato)2((S,S)-dach) [listing 2 of 2 here]
T/C [2]: 190%

Pt (2,2-dimethyl-4-ethylhexanoato)2((R,R)-dach)
T/C [2]: 212%

Pt (2,2-dimethyloctanoato)2((R,R)-dach) [listing 1 of 2 here]
LD50 [1]: 94.5 mg/kg

Pt (2,2-dimethyloctanoato)2((R,R)-dach) [listing 2 of 2 here]
T/C [5]: 257% | T/C [2]: 234% | T/C [6]: 355%

Pt (2,2-dimethyloctanoato)2((S,S)-dach) [listing 1 of 2 here]
LD50 [1]: 87 mg/kg

Pt (2,2-dimethyloctanoato)2((S,S)-dach) [listing 2 of 2 here]
T/C [2]: 150%

From ChEMBL document CHEMBL1125870, “Chemical and biological studies on a series of lipid-soluble (trans-(R,R)- and -(S,S)-1,2-diaminocyclohexane)platinum(II) complexes incorporated in liposomes” (J Med Chem, 1991)
